Entries after “also recorded” stand apart in the source; their conditions may differ. Where a name gives a salt, the structure may show the parent alone. Read-outs that look alike come from different tables or passages of the source. Marks after values point to notes of the source that are not given here.
What was measured:
[1] = assay type: in vivo, male Sprague-Dawley rats
Method in brief: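 Single tail-vein injection in male rats (247 ± 8 g, 7-day acclimatization): 2 mM dosing solution in 5% (v/v) DMSO/sterile saline, 575 μg/kg; vehicle-injected controls. Killed by CO2 and cervical dislocation ~3 min, 1 h or 24 h post-dose (n = 6). Feces and intestinal contents came from rats held 24 h in metabolism cages. Tissues homogenized in 4 volumes water (liver: 20% acetonitrile). Analysis by negative-ion LC-ESI-MS/MS with internal standard.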

[2] = Stability of 4-PCB 11 sulfate in rat urine; assay type: in vitro ADME; conditions: 24 hours at 25 °C (experiments not shown)
human transthyretin = conditions: cited from earlier work
[3] = PCB 11 and its metabolites, rat, cited from earlier work
[4] = 3min, iv 575 μg/kg, assuming total dose 142 μg
[5] = 24 hours, iv 575 μg/kg, assuming total dose 142 μg
[6] = 1 hour, iv 575 μg/kg, assuming total dose 142 μg

O=S(=O)(O)Oc1ccc(-c2cccc(Cl)c2)cc1Cl [4-PCB 11 sulfate, 3,3′-dichloro-4′-sulfooxy-biphenyl]
Fraction of 4-PCB 11 sulfate not recoverable ([1]; 1 hour, all samples examined): about two thirds
4-PCB 11 sulfate concentrations in tissues and fluids examined ([1]; after 24 hours of exposure): below the LOD
Observable 4-PCB 11 sulfate levels as fraction of the initial dose ([1]; after one hour): about one third
4-PCB 11 sulfate in bile ([1]; bile collected during 1 hour after injection, bile duct-cannulated rats, iv): 34 ± 3.9 µg
Fluid or Tissue (ml or g): brain, exposed animals ([1]; brain weight, exposed rats): 1.69 ± 0.07 ml or g
% of total dose in brain [1, 4]: 0.6 ± 0.2%
4-PCB 11 sulfate in brain ([1]; 3min, iv 575 μg/kg, rat): 0.8 ± 0.3 µg
4-PCB 11 sulfate in brain ([1]; 1 hour, iv 575 μg/kg, rat, detectable only in three samples): 0.9 ± 0.9 ^c μg
% of total dose in brain [1, 5]: 0%
4-PCB 11 sulfate in brain ([1]; 24 hours, iv 575 μg/kg, rat): < LOD
% of total dose in feces ([1]; feces, 24 hours, iv 575 μg/kg, assuming total dose 142 μg): 0%
4-PCB 11 sulfate in feces ([1]; feces, 24 hours, iv 575 μg/kg, rat): did not contain detectable levels; also recorded: undetectable; also recorded: < LOD
% of total dose in intestinal contents ([1]; intestinal contents, 24 hours, iv 575 μg/kg, assuming total dose 142 μg): 0%
4-PCB 11 sulfate in intestinal contents ([1]; intestinal contents, 24 hours, iv 575 μg/kg, rat): did not contain detectable levels; also recorded: undetectable; also recorded: < LOD
Fluid or Tissue (ml or g): kidneys, exposed animals ([1]; kidneys weight, exposed rats): 1.86 ± 0.16 ml or g
% of total dose in kidneys [1, 4]: 8.7 ± 2.4%
4-PCB 11 sulfate in kidneys ([1]; 3min, iv 575 μg/kg, rat): 12 ± 3.4 µg
% of total dose in kidneys [1, 6]: 1.1 ± 0.5%
4-PCB 11 sulfate in kidneys ([1]; 1 hour, iv 575 μg/kg, rat): 1.6 ± 0.7 µg
% of total dose in kidneys [1, 5]: 0%
Fluid or Tissue (ml or g): liver, exposed animals ([1]; liver weight, exposed rats): 10.6 ± 0.94 ml or g
% of total dose in liver [1, 4]: 47 ± 15%
4-PCB 11 sulfate in liver ([1]; 3min, iv 575 μg/kg, rat): 67 ± 21 µg
% of total dose in liver [1, 6]: 2 ± 1%
4-PCB 11 sulfate in liver ([1]; 1 hour, iv 575 μg/kg, rat): 2.9 ± 1.4 µg
% of total dose in liver [1, 5]: 0%
4-PCB 11 sulfate in liver ([1]; 24 hours, iv 575 μg/kg, rat): < LOD
Fluid or Tissue (ml or g): lungs, exposed animals ([1]; lungs weight, exposed rats): 1.3 ± 0.18 ml or g
% of total dose in lungs [1, 4]: 3.9 ± 1%
4-PCB 11 sulfate in lungs ([1]; 3min, iv 575 μg/kg, rat): 5.6 ± 1.4 µg
% of total dose in lungs [1, 6]: 0.4 ± 0.4%
4-PCB 11 sulfate in lungs ([1]; 1 hour, iv 575 μg/kg, rat): 0.6 ± 0.6 µg
% of total dose in lungs [1, 5]: 0%
4-PCB 11 sulfate in lungs ([1]; 24 hours, iv 575 μg/kg, rat): < LOD
Blood brain barrier crossing (detection in brain tissue) ([1]; rat, iv): ability to cross the blood brain barrier
Organ weights, exposed versus control animals ([1]; rat, iv 575 μg/kg): no significant differences
% of total dose in serum ([1]; 3min, iv 575 μg/kg, assuming total dose 142 μg per animal): 35 ± 8.5%
4-PCB 11 sulfate in serum ([1]; 3min post-injection, iv 575 μg/kg, rat): 50 ± 12 µg
% of total dose in serum [1, 6]: 2.1 ± 1.2%
4-PCB 11 sulfate in serum ([1]; 1 hour, iv 575 μg/kg, rat): 3.0 ± 1.6 µg
% of total dose in serum [1, 5]: 0%
4-PCB 11 sulfate in serum ([1]; 24 hours, iv 575 μg/kg, rat): < LOD
% of total dose in urine ([1]; urine, 24 hours collection, iv 575 μg/kg, assuming total dose 142 μg): 3.7 ± 1.8%
4-PCB 11 sulfate in urine ([1]; urine, 24 hours collection, iv 575 μg/kg, rat): 5.3 ± 2.5 µg
Stability in rat urine [2]: stable
Affinity for transthyretin (T4 binding sites) (human transthyretin): affinity comparable to the physiological ligand, thyroxine; also recorded: among the most potent ligands

Clc1cccc(-c2cccc(Cl)c2)c1 [PCB 11, 3,3′-dichlorobiphenyl]
t1/2 clearance from liver ([3]; liver): 2.1 h
t1/2 clearance from lungs ([3]; lungs): 1.9 h
t1/2 clearance from serum ([3]; serum): 1.8 h
